Compound activity from PubChem.
The list is not random: actives were taken first. Their share in the collection is about 2.2%.
UBC13 inh: human UBC13 polyubiquitination inhibition; inhibition, % at 20 µM; UBC13 polyubiquitin chain formation, TR-FRET; actives 0.47% (n = 330,000); P61088; AID 485273; in the data active = inhibition above about 45%, passing the limit was not always enough
SUMO HTRF inh: inhibitors of human SUMOylation (UBC9) | P63279 | HTRF SUMOylation assay, SAE1/SAE2 + UBC9, in vitro | inhibition, % at 35 µM | actives 0.36% (n = 290,000) | AID 2006; in the data active = inhibition above about 50%, passing the limit was not always enough
Rin1-Abl PPI inh: blocks binding of human Rin1 to Abl; TR-FRET Rin1/Abl binding, biochemical; inhibition, % at 7.35 µM; actives 0.4% (n = 360,000); in the data active = inhibition above about 5%, passing the limit was not always enough
PAD4 FP inh: blocks human protein arginine deiminase 4. Q9UM07. recombinant PAD4, RCA probe fluorescence polarization. inhibition, % at 6.36 µM. actives 0.41% (n = 330,000). AID 485272;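 active = percent inhibition above a cutoff equal to the mean of all tested compounds plus 3 SD, cut at about 15% in these data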
Apaf1 inhib: human Apaf-1 inhibition; inhibition, % at 20 µM; reconstituted apoptosome caspase-3 activity, DEVD-Rh110 fluorescence; actives 0.71% (n = 330,000); AID 489030; active = inhibition of at least 40% at 20 µM
Target sequence (O14727 whole entry, looked up): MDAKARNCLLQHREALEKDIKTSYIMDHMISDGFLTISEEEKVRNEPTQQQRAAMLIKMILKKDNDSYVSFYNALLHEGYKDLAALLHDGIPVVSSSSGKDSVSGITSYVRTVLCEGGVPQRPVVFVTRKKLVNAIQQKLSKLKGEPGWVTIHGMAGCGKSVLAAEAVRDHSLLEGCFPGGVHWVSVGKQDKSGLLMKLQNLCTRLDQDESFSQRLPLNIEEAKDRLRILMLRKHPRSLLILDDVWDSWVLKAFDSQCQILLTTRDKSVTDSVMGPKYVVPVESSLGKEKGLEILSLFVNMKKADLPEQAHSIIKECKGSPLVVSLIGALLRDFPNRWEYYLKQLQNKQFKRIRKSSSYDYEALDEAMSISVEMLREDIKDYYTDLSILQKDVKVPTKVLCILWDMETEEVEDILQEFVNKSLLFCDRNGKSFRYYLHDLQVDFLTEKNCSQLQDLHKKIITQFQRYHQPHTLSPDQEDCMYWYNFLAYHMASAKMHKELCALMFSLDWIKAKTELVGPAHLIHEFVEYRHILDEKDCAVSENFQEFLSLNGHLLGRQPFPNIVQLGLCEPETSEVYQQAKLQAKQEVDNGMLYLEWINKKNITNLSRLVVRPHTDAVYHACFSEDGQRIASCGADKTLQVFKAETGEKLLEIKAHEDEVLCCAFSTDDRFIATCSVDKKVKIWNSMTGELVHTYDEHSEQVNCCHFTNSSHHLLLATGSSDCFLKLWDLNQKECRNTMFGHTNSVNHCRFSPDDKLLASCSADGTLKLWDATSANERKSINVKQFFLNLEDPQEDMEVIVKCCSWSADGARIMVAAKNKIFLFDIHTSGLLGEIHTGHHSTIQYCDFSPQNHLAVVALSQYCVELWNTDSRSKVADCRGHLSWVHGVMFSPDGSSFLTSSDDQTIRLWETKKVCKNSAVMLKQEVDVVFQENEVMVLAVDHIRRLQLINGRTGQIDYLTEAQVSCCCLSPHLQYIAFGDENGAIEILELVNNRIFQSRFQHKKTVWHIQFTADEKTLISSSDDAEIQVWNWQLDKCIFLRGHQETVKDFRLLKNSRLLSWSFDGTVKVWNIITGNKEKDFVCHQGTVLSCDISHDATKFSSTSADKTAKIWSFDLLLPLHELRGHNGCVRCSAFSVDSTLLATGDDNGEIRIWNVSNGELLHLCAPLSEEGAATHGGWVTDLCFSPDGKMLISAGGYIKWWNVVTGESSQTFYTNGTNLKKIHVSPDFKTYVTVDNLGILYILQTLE
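Assay system: Apoptosome proteins | Medium: pH 7.5 Hepes buffer with CHAPS, BSA, DTT | Also added: Cytochrome c and DEVD-Rh110 substrate | Times: 30 min plus 50 min, RT | Detection: Rhodamine 110 fluorescence at Ex 480/Em 540 nm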
GSTO1 counter: blocks human GSTO1 in RBBP9 counter-screen; recombinant GSTO1, activity-based probe fluorescence polarization; actives 1.1% (n = 300,000); inhibition, % at 5.96 µM; P78417;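 active = inhibition above the campaign mean inhibition plus 3 SD, cut at about 35% in these data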
Rin1-Abl confirm: confirmation of inhibitors of human Rin1-Abl interaction; actives 49% (n = 1,300); shares compounds with Rin1-Abl PPI inh; TR-FRET Rin1-Abl binding, purified proteins; AID 602124; inhibition, % at 7.35 µM
GFP quencher: counter-screen for Rin1-Abl inhibitors: GFP fluorescence quenchers; shares compounds with Rin1-Abl PPI inh; inhibitors/quenchers counterscreen; inhibition, % at 6.75 µM; actives 8.5% (n = 1,300); AID 602125;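 also: ABL1-eGFP fusion protein alone without its partner RIN1-SBP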
GFP quench dose: counter-screen for Rin1-Abl inhibitors: GFP quenchers, dose response. shares compounds with Rin1-Abl PPI inh. GFP fluorescence interference/quenching counterscreen. IC50, µM. 230 tested, under 10 active. AID 602182; call rule not given here;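 also: ABL1-eGFP fusion protein alone without its RIN1 binding partner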
A number is an active result. Rule as the data show it, unless noted: active = inhibition above about 6.5%; inactive = the rest.

How did O=c1cc(-c2ccccc2)c2ccc(O)cc2o1 do in these assays?
UBC13 inh: inactive; Rin1-Abl PPI inh: inactive; PAD4 FP inh: inactive; Apaf1 inhib: inactive; GSTO1 counter: inactive

How did O=C(OCC(=O)N1CCOCC1)c1ccc(Cl)cc1[N+](=O)[O-] do in these assays?
UBC13 inh: inactive; SUMO HTRF inh: inactive; Rin1-Abl PPI inh: inactive; PAD4 FP inh: inactive; Apaf1 inhib: inactive; GSTO1 counter: inactive

How did CCN(CC(=O)Nc1ccc(NC(C)=O)cc1)C(=O)c1cc(CN2C(=O)c3ccccc3C2=O)ccc1OC do in these assays?
UBC13 inh: inactive; Rin1-Abl PPI inh: inactive; PAD4 FP inh: inactive; Apaf1 inhib: inactive; GSTO1 counter: inactive

What do the screens show for `CCCCn1c(N)c(N(CCC(C)C)C(=O)C2CCN(C(=O)c3ccccc3C)CC2)c(=O)[nH]c1=O`?
UBC13 inh: inactive; Rin1-Abl PPI inh: 8.4; PAD4 FP inh: inactive; Apaf1 inhib: inactive; GSTO1 counter: inactive; Rin1-Abl confirm: inactive; GFP quencher: inactive

How did CCCCCc1ccc(OCCOCCn2c[n+](C)c3ccccc32)c(CCCCC)c1 do in these assays?
SUMO HTRF inh: inactive; Rin1-Abl PPI inh: inactive

How did CN(C(=O)c1ccc(NC(=O)Cc2ccc(NC(=O)C3CCN(C(=O)CCc4ccccc4)CC3)cc2)cc1)C1CC1 do in these assays?
UBC13 inh: inactive; Rin1-Abl PPI inh: 12; PAD4 FP inh: inactive; Apaf1 inhib: inactive; Rin1-Abl confirm: 17; GFP quencher: inactive

How did Cc1ccc(Cl)c(OCC(=O)NCC(c2cccs2)N2CCOCC2)c1 (configuration not stated) do in these assays?
UBC13 inh: inactive; Rin1-Abl PPI inh: inactive; PAD4 FP inh: inactive; Apaf1 inhib: inactive; GSTO1 counter: inactive

Results for O=C(Nc1cccc(Cl)c1)Nc1cccc(C(=O)O)c1 ?
UBC13 inh: inactive; SUMO HTRF inh: inactive; Rin1-Abl PPI inh: 5.9; PAD4 FP inh: inactive; Apaf1 inhib: inactive; GSTO1 counter: inactive; Rin1-Abl confirm: inactive; GFP quencher: inactive

Results for O=C(c1ccco1)N1CCc2[nH]nc(-c3ccc(Cl)cc3)c2C1 ?
UBC13 inh: inactive; SUMO HTRF inh: inactive; Rin1-Abl PPI inh: 15.6; PAD4 FP inh: inactive; Apaf1 inhib: inactive; GSTO1 counter: inactive; Rin1-Abl confirm: inactive; GFP quencher: inactive

How did Nc1c(S(=O)(=O)c2cccs2)c2nc3ccccc3nc2n1CC1CCCO1 (configuration not stated) do in these assays?
UBC13 inh: inactive; SUMO HTRF inh: inactive; Rin1-Abl PPI inh: inactive; PAD4 FP inh: inactive; Apaf1 inhib: inactive; GSTO1 counter: inactive

How did S=C(NCc1ccc2c(c1)OCO2)NC1CCN(Cc2ccccc2)CC1 do in these assays?
UBC13 inh: inactive; SUMO HTRF inh: inactive; Rin1-Abl PPI inh: 10.4; PAD4 FP inh: inactive; Apaf1 inhib: inactive; GSTO1 counter: inactive; Rin1-Abl confirm: 11.0; GFP quencher: inactive

How did CN(C(=O)c1ccc(NC(=O)Cc2ccc(NC(=O)C3CCCN(C(=O)C4CCCCC4)C3)cc2)cc1)C1CC1 (configuration not stated) do in these assays?
UBC13 inh: inactive; Rin1-Abl PPI inh: inactive; PAD4 FP inh: inactive; Apaf1 inhib: inactive

Results for CCN1CCN(CCNC(=O)c2ccc(/C=C3/Sc4ccccc4N(Cc4ccccc4C)C3=O)cc2)CC1 ?
SUMO HTRF inh: inactive; Rin1-Abl PPI inh: inactive

Results for Cc1csc(=O)n1CCC(=O)OCC(=O)N(CC(C)C)c1c(N)n(Cc2ccccc2)c(=O)[nH]c1=O ?
UBC13 inh: inactive; SUMO HTRF inh: inactive; Rin1-Abl PPI inh: inactive; PAD4 FP inh: inactive; Apaf1 inhib: inactive; GSTO1 counter: inactive

Results for COc1cc2c(C(=O)N3CCN(C)CC3)c(C)n(-c3ccccc3)c2cc1Br ?
UBC13 inh: inactive; SUMO HTRF inh: inactive; Rin1-Abl PPI inh: inactive; PAD4 FP inh: inactive; Apaf1 inhib: inactive; GSTO1 counter: inactive

How did COc1ccc(C)cc1N=Nc1ccc(O)c2ncccc12 do in these assays?
SUMO HTRF inh: inactive; Rin1-Abl PPI inh: 9.0; Rin1-Abl confirm: 11; GFP quencher: 7.0

What do the screens show for `CCOC(=O)c1ccc(CC(=O)c2ccc(O)c(O)c2O)o1`?
UBC13 inh: inactive; SUMO HTRF inh: inactive; Rin1-Abl PPI inh: 13.5; Apaf1 inhib: inactive; Rin1-Abl confirm: 7.3; GFP quencher: 16.1

Results for COc1ccc(CN2CCC(Oc3ccc(C(=O)N4CCCCC4)cc3)CC2)cc1C ?
UBC13 inh: inactive; SUMO HTRF inh: inactive; Rin1-Abl PPI inh: 14.7; PAD4 FP inh: inactive; Apaf1 inhib: inactive; GSTO1 counter: inactive; Rin1-Abl confirm: 10.5; GFP quencher: inactive

What do the screens show for `COCCCN1C(=O)C(CC(=O)NC2CCCCC2)CC(C(=O)N2CCOCC2)=C1C` (configuration not stated)?
Rin1-Abl PPI inh: inactive

Results for C[C@@H]1O[C@@H](O[C@H]2[C@H](O)[C@@H](O)[C@H](Oc3c(-c4ccc(O)c(O)c4)oc4cc(O)cc(O)c4c3=O)O[C@@H]2CO)[C@H](O)[C@H](O)[C@H]1O ?
UBC13 inh: inactive; Rin1-Abl PPI inh: 11; PAD4 FP inh: inactive; Apaf1 inhib: inactive; Rin1-Abl confirm: 11; GFP quencher: inactive

Results for COc1cc(=O)[nH]c(SCC(=O)Nc2ccc3ccccc3c2)n1 ?
UBC13 inh: inactive; SUMO HTRF inh: inactive; Rin1-Abl PPI inh: 13; PAD4 FP inh: inactive; Apaf1 inhib: inactive; GSTO1 counter: inactive; Rin1-Abl confirm: inactive; GFP quencher: inactive

What do the screens show for `Cc1cccc(NC(=O)CNC(=O)c2cc(S(=O)(=O)N(C)C)ccc2N2CCCC2)c1C`?
Rin1-Abl PPI inh: inactive

Results for Cc1ccc(NC(=S)N(CCCN2CCOCC2)Cc2cccnc2)cc1C ?
UBC13 inh: inactive; SUMO HTRF inh: inactive; Rin1-Abl PPI inh: 12.4; PAD4 FP inh: inactive; Apaf1 inhib: inactive; GSTO1 counter: inactive; Rin1-Abl confirm: inactive; GFP quencher: inactive

What do the screens show for `COc1cc(/C=N/NC(=O)c2cc(-c3ccco3)nc3ccccc23)cc(OC)c1O`?
UBC13 inh: inactive; SUMO HTRF inh: inactive; Rin1-Abl PPI inh: inactive; PAD4 FP inh: inactive; Apaf1 inhib: inactive; GSTO1 counter: inactive

What do the screens show for `COc1cccc(N=Cc2ccc(O)cc2O)c1`?
UBC13 inh: inactive; SUMO HTRF inh: inactive; Rin1-Abl PPI inh: inactive; PAD4 FP inh: inactive; Apaf1 inhib: inactive; GSTO1 counter: inactive

What do the screens show for `Cc1cccc(OCCn2c(=O)oc3ccc(C)cc32)c1`?
UBC13 inh: inactive; SUMO HTRF inh: inactive; Rin1-Abl PPI inh: 5.8; PAD4 FP inh: inactive; Apaf1 inhib: inactive; GSTO1 counter: inactive; Rin1-Abl confirm: inactive; GFP quencher: inactive
